Laboratory results: ChEMBL document CHEMBL5532752, “Integrating a quinone substructure into histone deacetylase inhibitors to cope with Alzheimer's disease and cancer” (RSC Med Chem, 2024)

What was measured:
Assay type in all cases: functional
SH-SY5Y [1] = assay: Cytotoxicity against human SH-SY5Y cells assessed as reduction in cell viability incubated for 72 hrs by MUH reagent based spectrophotometric analysis
Procedure, shortened: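 SH-SY5Y in DMEM/10% FBS seeded 0.75 × 10⁴ cells/well, after 24 h treated with 0.1–100 μM for 24, 48 or 72 h. Washed, incubated with MUH 0.01 mg/mL in PBS 30 min at 37 °C in the dark; fluorescence ex 330/em 450 nm, normalized to untreated cells. IC50 by nonlinear regression, log(inhibitor) vs normalized response.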

SH-SY5Y [2] = assay: Cytotoxicity against human SH-SY5Y cells assessed as reduction in cell viability incubated for 24 hrs by MUH reagent based spectrophotometric analysis
SH-SY5Y [3] = assay: Cytotoxicity against human SH-SY5Y cells assessed as reduction in cell viability incubated for 48 hrs by MUH reagent based spectrophotometric analysis

| SMILES | IC50 (SH-SY5Y [1]) | IC50 (SH-SY5Y [2]) | IC50 (SH-SY5Y [3]) |
| --- | --- | --- | --- |
| O=C(CCCCCNC1=CC(=O)c2ccccc2C1=O)NO | 22.5 µM | 80 µM | 26.9 µM |
| CC1=C(NCc2ccc(C(=O)NO)cc2)C(=O)c2ccccc2C1=O | 14 µM | 39 µM | 19.8 µM |
| O=C(NO)c1ccc(CNC2=CC(=O)c3ccccc3C2=O)cc1 | 7.74 µM | 39 µM | 8.67 µM |
| O=C(CS)NCCCCNC1=CC(=O)c2ccccc2C1=O | > 100 µM | > 100 µM | > 100 µM |
| Nc1ccccc1NC(=O)c1ccc(CNC2=CC(=O)c3ccccc3C2=O)cc1 | 4.42 µM | 59.5 µM | 8.53 µM |
| CC1=C(NCCCCCC(=O)NO)C(=O)c2ccccc2C1=O | 53 µM | 178 µM | 84.4 µM |
